Beta2AR agonist: activates human beta-2 adrenergic receptor causing internalization; response, % (test concentration not listed); AID 504454; actives 0.43% (n = 340,000); Am2.2-beta2AR cells, FAP receptor internalization, flow cytometry;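 active = response above a set limit, near 3 SD of response in nonfluorescent compounds, cut at about 42% in these data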
MEKK2wt PB1 HTS: raises or lowers MEK5 binding to wildtype human MEKK2 PB1 domain. bead flow cytometry, Alexa488-MEK5 binding to MEKK2 WT; actives lie on both sides. actives 1.1% (n = 290,000). binding response (% of control), % at 10 µM. AID 1531; in the data active = binding response below about 67% or above about 130%
MEKK3 PB1 HTS: MEKK3-MEK5 PB1 interaction, increase or decrease; actives 1.4% (n = 290,000); Q99759; AID 1529; bead-based flow cytometry, Alexa488-MEK5 binding to MEKK3; actives lie on both sides; 0 = blocked by unlabeled MEK5, 100 = vehicle; binding response (% of control), % at 10 µM;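 active = binding response more than 3 SD above or below the average of its plate-row segment, actives on both sides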;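 note: Alexa488 bead fluorescence after subtracting the streptavidin-only scavenger bead signal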
MEKK2mut PB1 HTS: signal of MEK5 binding to mutant human MEKK2 PB1 domain; actives 0.35% (n = 290,000); bead flow cytometry, Alexa488-MEK5 binding to MEKK2 mutant; percent response, % at 10 µM; AID 1530; in the data active = percent response above about 24%, passing the limit was not always enough
ATG4B inh: inhibitors of human ATG4B cysteine protease; Q9Y4P1; ATG4B cleavage of LC3-PLA2, NBD-HPC fluorescence, 1 h; inhibition, % at 8.33 µM; actives 0.51% (n = 340,000); in the data active = inhibition above about 40%
Target sequence (Q9Y4P1 whole entry, looked up): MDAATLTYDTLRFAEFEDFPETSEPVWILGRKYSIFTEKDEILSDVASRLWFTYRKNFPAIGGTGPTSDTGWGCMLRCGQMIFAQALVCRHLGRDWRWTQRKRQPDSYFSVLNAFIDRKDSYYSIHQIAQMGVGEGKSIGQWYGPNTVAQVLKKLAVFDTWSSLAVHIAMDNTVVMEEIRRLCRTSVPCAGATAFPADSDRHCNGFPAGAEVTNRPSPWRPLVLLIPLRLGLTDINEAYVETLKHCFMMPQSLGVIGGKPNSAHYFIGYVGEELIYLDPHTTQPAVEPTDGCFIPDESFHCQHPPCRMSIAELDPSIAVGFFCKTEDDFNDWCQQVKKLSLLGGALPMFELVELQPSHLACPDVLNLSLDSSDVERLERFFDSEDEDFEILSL
Dynein cargo inh: dynein cargo transport inhibition. z-score, hits read low. AID 1381. 3617.4 mouse cells, GR-EGFP nuclear translocation imaging; test concentration mostly 20 µM; stimulated with dexamethasone, 1 µM; active compounds read low. actives 0.47% (n = 220,000);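 active = plate z-score of nuclear minus cytoplasmic receptor signal below a set negative limit, without overly bright fluorescence or cell loss, cut at about -3.5 in these data, passing the limit was not always enough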;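 note: z-score of nuclear minus cytoplasmic ring GR-EGFP intensity difference per well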
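Schedule: 48 h induction, then 1 h compound, then 30 min agonist, 37 °C. Buffer or medium: tetracycline-free induction medium containing charcoal-stripped FBS. Reagent: 1.0 µM final dexamethasone stimulus. Evaluation: nuclear versus cytoplasmic GR-EGFP signal, averaged per well. Signal: high-content fluorescence imaging after fixation.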
ATG4B confirm: ATG4B (human) inhibition, single-dose confirmed | shares compounds with ATG4B inh | AID 504757 | actives 92% (n = 320) | inhibition, % at 8.33 µM | ATG4B protease fluorescent substrate cleavage assay; in the data active = inhibition above about 39%
PLA2 counter: inhibits human PLA2, flagging false ATG4B inhibitors. shares compounds with ATG4B inh. purified PLA2, NBD-C6-HPC fluorescence, 45 min. inhibition, % at 8.33 µM. actives 66% (n = 1,600); in the data active = inhibition above about 50%
Target sequence (P04054 whole entry, looked up): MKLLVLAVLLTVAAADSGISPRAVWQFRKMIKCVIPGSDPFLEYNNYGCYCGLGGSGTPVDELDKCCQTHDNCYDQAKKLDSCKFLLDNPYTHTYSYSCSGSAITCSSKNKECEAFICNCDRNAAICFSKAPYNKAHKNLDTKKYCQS
The depositor's hits bear a star; / = no result shown. This is a sample that favours compounds with a hit; in the whole collection about 2.9% have one here.

SMILES	Beta2AR agonist	MEKK2wt PB1 HTS	MEKK3 PB1 HTS	MEKK2mut PB1 HTS	ATG4B inh	Dynein cargo inh	PLA2 counter	others
CCCNC(=S)N1CCN(c2nc(C)nc3sc4c(c23)CCCC4)CC1	-10	99	104	3	49*	0.6	78*
CCOC(=O)N1CCc2c(sc3c2c(=O)n(-c2ccc(CC)cc2)c(=O)n3CC(=O)NCC2CCCO2)C1 (stereo not drawn)	-1	103	100	3	-10	/	/
COc1ccc2nc(N3CCCCC3)c(/C=C3\SC(=S)NC3=O)cc2c1	20	102	109	17	77*	-0.65	32	ATG4B confirm=21
Cc1ccccc1CSc1nnc(-c2cccs2)n1Cc1ccco1	-2	94	100	0	78*	-1.4	75*
Cc1cc(-c2csc(N)n2)c(C)n1C	3	102	99	9	10	-0.59	/
O=C(O)c1cc([N+](=O)[O-])ccc1NCc1ccccc1Cl	6	102	101	5	48*	0.86	45	ATG4B confirm=64*
COc1ccc(Cl)cc1-n1c(=S)sc2c(=O)[nH]c(SCC(=O)NCCC(C)C)nc21	4	98	99	-1	41*	/	41	ATG4B confirm=73*
CSc1ncc(Cl)c(C(=O)Nc2ccccc2[N+](=O)[O-])n1	-3	103	99	2	-5	/	/
O=C(O)CN1C(=O)/C(=C\c2cc(Br)ccc2OCc2ccccc2F)SC1=S	16	106	103	10	56*	/	51*
Cc1ccc(S(=O)(=O)Oc2ccccc2/C=N/NC(N)=S)cc1	5	97	97	-3	10	-0.29	/
O=C(O)C1CCCN(C(=O)c2cccc3ccccc23)C1 (stereo not drawn)	2	97	87	-3	-3	/	/
COc1ccc(N2CCN(C(=O)CCCn3c(=S)[nH]c4cc5c(cc4c3=O)OCO5)CC2)cc1	-1	92	98	-4	24	1	/
COCCN1CC(C(=O)NCCc2nc(C)c(C)s2)CCC1=O (stereo not drawn)	12	104	101	3	5	/	/
CC/C=C\C/C=C\C/C=C\CCCCCCCC(=O)O	6	/	/	/	46*	/	27	ATG4B confirm=63*
O=C(CSc1nnc(COc2ccccc2)n1-c1ccccc1)c1cccs1	-21	107	106	11	54*	2.4	55*
CC(C)c1ccccc1OCC(=O)NC1CCCc2ccccc21 (stereo not drawn)	2	102	100	11	48*	0.31	45	ATG4B confirm=65*
CCOC(=O)c1c(NS(=O)(=O)c2ccc(Br)cc2)sc2c1CCC2	15	93	91	4	46*	-0.13	57*
O=C(O)CSc1nnc(COc2ccccc2)n1-c1ccccc1	2	100	102	9	1	/	/
c1coc(Cn2c(SCc3nc4ccccc4[nH]3)nnc2-c2cccs2)c1	-7	99	95	8	13	0.31	/
COc1ccc(NC(=O)c2cc(S(=O)(=O)N3CCc4ccccc43)cn2C)cc1OC	25	100	103	-5	-11	/	/
Cc1ccc(N(CC(=O)NCc2ccc(F)cc2)C(=O)c2snc(C(N)=O)c2N)cc1C	1	93	88	-16	60*	/	57*
CCC(CO)n1c(SCc2cc([N+](=O)[O-])cc3c2OCOC3)nc2ccccc2c1=O (stereo not drawn)	-21	96	101	-2	43*	-0.19	55*
N=C1/C(=C/c2cccs2)C(=O)N=C2SN=C(SCc3ccccc3)N12	12	84	93	-9	50*	1.4	62*
NC(=O)C1Cc2ccccc2CN1C(=O)c1nn(Cc2ccccc2)c(=O)c2ccccc12 (stereo not drawn)	-7	/	/	/	41*	/	61*
O=C(NNC(=S)Nc1ccc(Cl)c(Cl)c1)c1cccc([N+](=O)[O-])c1	7	99	92	-16	85*	-0.088	91*
SMILES	Beta2AR agonist	MEKK2wt PB1 HTS	MEKK3 PB1 HTS	MEKK2mut PB1 HTS	ATG4B inh	Dynein cargo inh	PLA2 counter	others
O=C1[C@H](Cc2ccccc2)NCC=CC[C@H](c2ccc(Cl)cc2)N1Cc1ccc(Cl)cc1	-2	/	/	/	45*	/	81*
COCCN(CC(=O)Nc1cccc(C)c1C)C(=O)c1cc2c(s1)CCC2	-12	/	/	/	-6	/	/
Cc1ccccc1S(=O)(=O)N1[C@@H](c2ccc(Br)cc2)C(C(=O)O)=CC[C@H]1c1ccc(Cl)cc1	11	/	/	/	43*	/	47	ATG4B confirm=46*
O=[N+]([O-])c1ccc(N/N=C/c2c[nH]c3ccccc23)c(S(=O)(=O)Nc2ccc(Cl)cc2)c1	-194	/	/	/	42*	-2.6	53*
CC(C)(C)c1ccc(C(=O)CC(=O)c2cc(Cl)ccc2O)cc1	12	91	94	-9	0	-0.43	/
O=C(N/N=C/c1ccc(-c2ccc(S(=O)(=O)Nc3ncccn3)cc2)o1)c1cc2ccccc2cc1O	-1	/	/	/	75*	2.8	16	ATG4B confirm=38
CC(C)CN(C(=O)CSc1n[nH]c(-c2cccs2)n1)C1CCS(=O)(=O)C1 (stereo not drawn)	-5	/	/	/	-4	/	/
CC(C)(CO)NCc1c(OCc2ccc(Cl)cc2)ccc2ccccc12	15	112	102	-5	1	/	/
NC(=O)NC[C@@H]1CC[C@@H](Cc2ccc(-c3ccccc3)cc2)O1	2	/	/	/	80*	/	81*
CC(=O)N1CCN(c2ccc(NC(=O)c3ccc(Br)o3)cc2Cl)CC1	10	94	94	-13	-3	0.56	/
Fc1ccc(C2CC(c3ccco3)=Nc3ccccc3S2)cc1 (stereo not drawn)	-15	107	101	4	46*	-0.43	67*
O=C(O)c1cc(N/N=C2/CC(c3ccccc3)Oc3ccccc32)ccc1Cl (stereo not drawn)	12	102	104	-2	49*	-0.033	40	ATG4B confirm=59*
O=C1N/C(=N/NC(=O)c2cccc3ccccc23)S/C1=C\c1ccccc1OCc1ccccc1	4	78	84	-19	91*	0.18	91*
Cc1ccccc1-c1nc(CN2CCC(C(=O)NCCCN3CCOCC3)CC2)c(C)o1	-1	130	102	14	-7	0.31	/
COc1cccc(NC(=S)NCCc2ccccn2)c1	3	101	102	-1	-9	-0.72	/
C#CCSc1nnc(C)c(C)n1	-1	100	100	0	3	/	/
CCCCCCCCn1c2c(c(=N)c3ccccc31)CCC2	8	126	102	19	-2	-1.1	/
CCOC(=O)C(=CNc1nc(-c2ccccc2)c(C(=O)Nc2ccc(-c3ccccc3)cc2)s1)C(=O)OCC	5	97	100	-2	-7	/	/
COc1ccc(NC(=O)NC[C@@H]2CC[C@@H](Cc3ccc(-c4ccccc4)cc3)O2)cc1	1	/	/	/	40*	/	74*
